Test results from ChEMBL document CHEMBL1772954, “Antifungal, cytotoxic and SAR studies of a series of N-alkyl, N-aryl and N-alkylphenyl-1,4-pyrrolediones and related compounds” (Bioorg Med Chem, 2011).
Values after ≈ are worked out from the molar mass of the structure shown.

What was measured:
MCF7 = assay: Cytotoxicity against human MCF7 cells assessed as cell growth after 2 days by sulforhodamine B assay; type: functional; details: MCF7, 48 h
Outline: (§1)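 NCI cell lines were run by the Monks method: cells were plated with compounds from DMSO stocks and incubated 2 days at 37 °C in 5% CO2, in duplicate. Cells were fixed with cold TCA, stained with 0.4% SRB, and the bound dye was solubilized in 10 mM tris-base and read at 515 nm. The zero-day control was subtracted, and GI50 was taken from the curves.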

NCI-H460 = assay: Cytotoxicity against human H460 cells assessed as cell growth after 2 days by sulforhodamine B assay; type: functional; details: NCI-H460, 48 h; outline: as §1
SF-268 = assay: Cytotoxicity against human SF268 cells assessed as cell growth after 2 days by sulforhodamine B assay; type: functional; details: SF-268, 48 h; outline: as §1
[1] = Cytotoxicity against human erythrocytes assessed as hemolysis by spectrometric analysis; type: cell-based, Erythrocyte
Outline: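 Human heparinized red blood cells were washed in PBS at pH 7.0 and suspended at 4% in sterile 5% glucose. Compounds from DMSO stocks were diluted in 5% glucose to final concentrations of 250 to 0.24 µg/ml and incubated with the cells at 37 °C. Released hemoglobin was read at 540 nm. HC50 is the concentration giving 50% lysis relative to the drug-free value.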

Candida albicans = assay: Antifungal activity against Candida albicans ATCC 10213; type: functional
Outline: (§2)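 CLSI M27-A3 broth microdilution in RPMI-1640 buffered to pH 7.0 with MOPS. Inoculum 1-5 × 10^3 CFU/mL. Compound twofold dilutions from 250 to 0.24 µg/ml, final DMSO <1%. Incubated at 35 °C in a moist, dark chamber and read at 48 h. MIC is the lowest concentration giving total growth inhibition. For MFC, 5 µL from clear wells was plated in duplicate on SDA; MFC is the lowest concentration with no growth.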

Candida tropicalis = assay: Antifungal activity against Candida tropicalis C 131 2000; type: functional; outline: as §2
Saccharomyces cerevisiae = assay: Antifungal activity against Saccharomyces cerevisiae ATCC 9763; type: functional; outline: as §2
Cryptococcus neoformans = assay: Antifungal activity against Cryptococcus neoformans ATCC 32264; type: functional; outline: as §2
Aspergillus fumigatus = assay: Antifungal activity against Aspergillus fumigatus ATCC 26934; type: functional
Outline: (§3)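 Broth microdilution per CLSI M38-A2 in RPMI-1640 with MOPS at pH 7.0. Inoculum 1-5 × 10^3 CFU/mL, with twofold compound dilutions spanning 250-0.24 µg/ml (final DMSO <1%). Plates incubated at 35 °C, moist and dark, and read when the control fungus had grown. MIC is total growth inhibition. MFC comes from subculturing clear wells in duplicate onto SDA.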

Aspergillus flavus = assay: Antifungal activity against Aspergillus flavus ATCC 9170; type: functional; outline: as §3
Aspergillus niger = assay: Antifungal activity against Aspergillus niger ATCC 9029; type: functional; outline: as §3
Nannizzia gypsea = assay: Antifungal activity against Microsporum gypseum C 115 2000; type: functional
Outline: (§4)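 Dermatophytes tested by CLSI M38-A2 microdilution in MOPS-buffered RPMI-1640 at pH 7.0. Inoculum 1-5 × 10^3 CFU/mL; compounds 250 to 0.24 µg/ml in twofold steps, final DMSO <1%. Incubated at 28 °C in a moist, dark chamber and read according to control growth. MIC is the lowest concentration with complete inhibition. MFC is the lowest concentration with no growth after duplicate subculture on SDA.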

Trichophyton rubrum = assay: Antifungal activity against Trichophyton rubrum C 113 2000; type: functional; outline: as §4
[2] = test system: Trichophyton mentagrophytes; assay: Antifungal activity against Trichophyton mentagrophytes ATCC 9972; type: functional; outline: as §4

SMILES | MIC (Candida albicans) [µg/mL] | MIC (Candida tropicalis) [µg/mL] | MIC (Saccharomyces cerevisiae) [µg/mL] | MIC (Cryptococcus neoformans) [µg/mL] | MIC (Aspergillus fumigatus) [µg/mL] | MIC (Aspergillus flavus) [µg/mL] | MIC (Aspergillus niger) [µg/mL] | MIC (Nannizzia gypsea) [µg/mL] | MIC (Trichophyton rubrum) [µg/mL] | GI50 (MCF7) [µg/mL] | GI50 (NCI-H460) [µg/mL] | GI50 (SF-268) [µg/mL] | HC50 [1] [µg/mL] | MFC (Saccharomyces cerevisiae) [µg/mL] | MFC (Cryptococcus neoformans) [µg/mL] | MFC (Aspergillus fumigatus) [µg/mL] | MFC (Aspergillus flavus) [µg/mL] | MFC (Aspergillus niger) [µg/mL] | MFC (Nannizzia gypsea) [µg/mL] | MFC (Trichophyton rubrum) [µg/mL] | further results
O=C1C(Cl)=C(Cl)C(=O)N1Cc1ccccc1 | 15.6 (≈ 61 µM) | 31.2 (≈ 122 µM) | 7.81 (≈ 30.5 µM) | 7.81 (≈ 30.5 µM) | 15.6 (≈ 61 µM) | 31.2 (≈ 122 µM) | 31.2 (≈ 122 µM) | 15.6 (≈ 61 µM) | 7.81 (≈ 30.5 µM) | > 10 | > 10 | > 10 | > 250 | 15.6 (≈ 61 µM) | 15.6 (≈ 61 µM) | 31.2 (≈ 122 µM) | 31.2 (≈ 122 µM) | 62.5 (≈ 244 µM) | 31.2 (≈ 122 µM) | 15.6 (≈ 61 µM) | MFC (Candida albicans): 31.2 µg/mL (≈ 122 µM); MFC (Candida tropicalis): 31.2 µg/mL (≈ 122 µM); MFC [2]: 15.6 µg/mL (≈ 61 µM); MIC [2]: 7.81 µg/mL (≈ 30.5 µM)
O=C1C(Cl)=C(Cl)C(=O)N1CCc1ccccc1 | 7.81 (≈ 28.9 µM) | 15.6 (≈ 57.9 µM) | 3.9 (≈ 14.4 µM) | 7.81 (≈ 28.9 µM) | 15.6 (≈ 57.9 µM) | 15.6 (≈ 57.9 µM) | 15.6 (≈ 57.9 µM) | 15.6 (≈ 57.9 µM) | 3.9 (≈ 14.4 µM) | > 10 | > 10 | > 10 | > 250 | 7.81 (≈ 28.9 µM) | 7.81 (≈ 28.9 µM) | 15.6 (≈ 57.9 µM) | 15.6 (≈ 57.9 µM) | 31.2 (≈ 116 µM) | 31.2 (≈ 116 µM) | 7.81 (≈ 28.9 µM) | MFC (Candida albicans): 15.6 µg/mL (≈ 57.9 µM); MFC (Candida tropicalis): 31.2 µg/mL (≈ 116 µM); MFC [2]: 15.6 µg/mL (≈ 57.9 µM); MIC [2]: 7.81 µg/mL (≈ 28.9 µM)
O=C1C(Cl)=C(Cl)C(=O)N1CCCc1ccccc1 | 7.81 (≈ 27.5 µM) | 7.81 (≈ 27.5 µM) | 3.9 (≈ 13.7 µM) | 3.9 (≈ 13.7 µM) | 15.6 (≈ 55 µM) | 15.6 (≈ 55 µM) | 15.6 (≈ 55 µM) | 15.6 (≈ 55 µM) | 3.9 (≈ 13.7 µM) | > 10 | > 10 | > 10 | > 250 | 3.9 (≈ 13.7 µM) | 3.9 (≈ 13.7 µM) | 31.2 (≈ 110 µM) | 31.2 (≈ 110 µM) | 15.6 (≈ 55 µM) | 15.6 (≈ 55 µM) | 7.81 (≈ 27.5 µM) | MFC (Candida albicans): 15.6 µg/mL (≈ 55 µM); MFC (Candida tropicalis): 15.6 µg/mL (≈ 55 µM); MFC [2]: 7.81 µg/mL (≈ 27.5 µM); MIC [2]: 3.9 µg/mL (≈ 13.7 µM)
O=C1C(Cl)=C(Cl)C(=O)N1CCCCc1ccccc1 | 7.81 (≈ 26.2 µM) | 7.81 (≈ 26.2 µM) | 3.9 (≈ 13.1 µM) | 3.9 (≈ 13.1 µM) | 31.2 (≈ 105 µM) | 15.6 (≈ 52.4 µM) | 15.6 (≈ 52.4 µM) | 15.6 (≈ 52.4 µM) | 3.9 (≈ 13.1 µM) | > 10 | > 10 | > 10 | > 250 | 7.81 (≈ 26.2 µM) | 3.9 (≈ 13.1 µM) | 62.5 (≈ 210 µM) | 31.2 (≈ 105 µM) | 15.6 (≈ 52.4 µM) | 31.2 (≈ 105 µM) | 7.81 (≈ 26.2 µM) | MFC (Candida albicans): 15.6 µg/mL (≈ 52.4 µM); MFC (Candida tropicalis): 15.6 µg/mL (≈ 52.4 µM); MFC [2]: 7.81 µg/mL (≈ 26.2 µM); MIC [2]: 3.9 µg/mL (≈ 13.1 µM)
O=C1C=CC(=O)N1Cc1ccccc1 | 3.9 (≈ 20.8 µM) | 15.6 (≈ 83.5 µM) | 7.81 (≈ 41.7 µM) | 7.81 (≈ 41.7 µM) | 125 (≈ 668 µM) | 62.5 (≈ 334 µM) | 31.2 (≈ 167 µM) | 3.9 (≈ 20.8 µM) | 3.9 (≈ 20.8 µM) | > 10 | > 10 | > 10 | > 250 | 15.6 (≈ 83.5 µM) | 15.6 (≈ 83.5 µM) | 250 (≈ 1340 µM) | 125 (≈ 668 µM) | 62.5 (≈ 334 µM) | 7.81 (≈ 41.7 µM) | 7.81 (≈ 41.7 µM) | MFC (Candida albicans): 7.81 µg/mL (≈ 41.7 µM); MFC [2]: 7.81 µg/mL (≈ 41.7 µM); MIC [2]: 3.9 µg/mL (≈ 20.8 µM)

Further compounds by falling MIC (Candida albicans), results first:

MIC (Candida albicans) [µg/mL] | MIC (Candida tropicalis) [µg/mL] | MIC (Saccharomyces cerevisiae) [µg/mL] | MIC (Cryptococcus neoformans) [µg/mL] | MIC (Aspergillus fumigatus) [µg/mL] | MIC (Aspergillus flavus) [µg/mL] | MIC (Aspergillus niger) [µg/mL] | MIC (Nannizzia gypsea) [µg/mL] | MIC (Trichophyton rubrum) [µg/mL] | SMILES | GI50 (MCF7) [µg/mL] | GI50 (NCI-H460) [µg/mL] | GI50 (SF-268) [µg/mL] | HC50 [1] [µg/mL] | MFC (Saccharomyces cerevisiae) [µg/mL] | MFC (Cryptococcus neoformans) [µg/mL] | MFC (Aspergillus fumigatus) [µg/mL] | MFC (Aspergillus flavus) [µg/mL] | MFC (Aspergillus niger) [µg/mL] | MFC (Nannizzia gypsea) [µg/mL] | MFC (Trichophyton rubrum) [µg/mL] | further results
3.9 (≈ 19.4 µM) | 15.6 (≈ 77.7 µM) | 3.9 (≈ 19.4 µM) | 7.81 (≈ 38.8 µM) | 31.2 (≈ 155 µM) | 31.2 (≈ 155 µM) | 15.6 (≈ 77.7 µM) | 3.9 (≈ 19.4 µM) | 1.95 (≈ 9.69 µM) | O=C1C=CC(=O)N1CCc1ccccc1 | 3.6 (≈ 17.9 µM) | 4.7 (≈ 23.4 µM) | 4.1 (≈ 20.4 µM) | > 250 | 7.81 (≈ 38.8 µM) | 15.6 (≈ 77.7 µM) | 31.2 (≈ 155 µM) | 31.2 (≈ 155 µM) | 15.6 (≈ 77.7 µM) | 7.81 (≈ 38.8 µM) | 3.9 (≈ 19.4 µM) | MFC [2]: 15.6 µg/mL (≈ 77.7 µM); MIC [2]: 7.81 µg/mL (≈ 38.8 µM)
3.9 (≈ 18.1 µM) | 3.9 (≈ 18.1 µM) | 0.97 (≈ 4.51 µM) | 15.6 (≈ 72.6 µM) | 15.6 (≈ 72.6 µM) | 31.2 (≈ 145 µM) | 15.6 (≈ 72.6 µM) | 0.97 (≈ 4.51 µM) | 1.95 (≈ 9.06 µM) | O=C1C=CC(=O)N1CCCc1ccccc1 | 5.2 (≈ 24.2 µM) | > 10 | 5.8 (≈ 26.9 µM) | > 250 | 1.95 (≈ 9.06 µM) | 31.2 (≈ 145 µM) | 31.2 (≈ 145 µM) | 62.5 (≈ 290 µM) | 15.6 (≈ 72.6 µM) | 1.95 (≈ 9.06 µM) | 1.95 (≈ 9.06 µM) | MFC (Candida tropicalis): 15.6 µg/mL (≈ 72.6 µM); MFC [2]: 7.81 µg/mL (≈ 36.3 µM); MIC [2]: 3.9 µg/mL (≈ 18.1 µM)
3.9 (≈ 17 µM) | 7.81 (≈ 34.1 µM) | 0.97 (≈ 4.23 µM) | 15.6 (≈ 68.2 µM) | 15.6 (≈ 68.2 µM) | 7.81 (≈ 34.1 µM) | 7.81 (≈ 34.1 µM) | 0.97 (≈ 4.23 µM) | 0.48 (≈ 2.09 µM) | O=C1C=CC(=O)N1CCCCc1ccccc1 | > 10 | > 10 | > 10 | > 250 | 1.95 (≈ 8.5 µM) | 31.2 (≈ 136 µM) | 31.2 (≈ 136 µM) | 15.6 (≈ 68.2 µM) | 7.81 (≈ 34.1 µM) | 1.95 (≈ 8.5 µM) | 0.97 (≈ 4.23 µM) | MFC (Candida albicans): 7.81 µg/mL (≈ 34.1 µM); MFC (Candida tropicalis): 15.6 µg/mL (≈ 68.2 µM); MFC [2]: 7.81 µg/mL (≈ 34.1 µM); MIC [2]: 3.9 µg/mL (≈ 17 µM)
